Laboratory results reported in ChEMBL document CHEMBL2396626, “Exploiting drug-resistant enzymes as tools to identify thienopyrimidinone inhibitors of human immunodeficiency virus reverse transcriptase-associated ribonuclease H” (J Med Chem, 2013).
Activity calls are given as the source filed them. The calls are words filed in the database; no cut-off is given here.

Key:
[1] = Inhibition of RNase H activity of HIV-1 reverse transcriptase p66/p51 T286A mutant using 18 nucleotide 3'-fluorescein-labeled RNA/18 nucleotide 5'-dabsyl-labeled DNA hybrid as substrate after 10 mins by fluorescence spectrometric analysis; design: species or system Human immunodeficiency virus 1
[2] = Inhibition of RNase H activity of HIV-1 reverse transcriptase p66/p51 R284A mutant using 18 nucleotide 3'-fluorescein-labeled RNA/18 nucleotide 5'-dabsyl-labeled DNA hybrid as substrate after 10 mins by fluorescence spectrometric analysis; design: species or system Human immunodeficiency virus 1
[3] = Inhibition of RNase H activity of HIV-1 reverse transcriptase p66/p51 C280A mutant using 18 nucleotide 3'-fluorescein-labeled RNA/18 nucleotide 5'-dabsyl-labeled DNA hybrid as substrate after 10 mins by fluorescence spectrometric analysis; design: species or system Human immunodeficiency virus 1
[4] = Inhibition of RNase H activity of HIV-1 reverse transcriptase p66/p51 V276A mutant using 18 nucleotide 3'-fluorescein-labeled RNA/18 nucleotide 5'-dabsyl-labeled DNA hybrid as substrate after 10 mins by fluorescence spectrometric analysis; design: species or system Human immunodeficiency virus 1
[5] = molecular target: Human immunodeficiency virus type 1 reverse transcriptase (Human immunodeficiency virus 1, UniProt Q72547); assay: Inhibition of RNase H activity of wild type HIV-1 reverse transcriptase using 18 nucleotide 3'-fluorescein-labeled RNA/18 nucleotide 5'-dabsyl-labeled DNA hybrid as substrate after 10 mins by fluorescence spectrometric analysis
[6] = Selectivity ratio of CC50 for human CEM-SS cells to EC50 for Human immunodeficiency virus 1 RF isolate; type: ADME, cell-based
CEM-SS = assay: Cytotoxicity against human CEM-SS cells by XTT assay; type: cell-based
Method in brief: (§1)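 Cytopathic-protection format: HIV-1 RF isolate in human T-cell line CEM-SS, with cell viability read by XTT-based assay.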

[7] = system: Human immunodeficiency virus 1; assay: Antiviral activity against Human immunodeficiency virus 1 RF isolate infected in human CEM-SS cells by XTT assay; type: functional, organism-based; method in brief: as §1
[8] = molecular target: Human immunodeficiency virus type 1 reverse transcriptase (Human immunodeficiency virus 1) (UniProt Q72547); assay: Binding affinity to HIV-1 reverse transcriptase p66/p51 assessed as decrease in melting temperature at 10 uM by differential scanning fluorimetric analysis in presence of Mg2+
[9] = molecular target: Human immunodeficiency virus type 1 integrase (Human immunodeficiency virus 1) (UniProt Q7ZJM1); assay: Inhibition of HIV-1 integrase using DNA duplex as substrate at 50 uM preincubated for 10 mins prior to substrate addition measured after 1 hr
[10] = system: Human immunodeficiency virus type 1 reverse transcriptase (Human immunodeficiency virus 1), Q72547 [Y181C]; assay: Inhibition of HIV-1 reverse transcriptase Y181C mutant at 50 uM
[11] = system: Human immunodeficiency virus type 1 reverse transcriptase (Human immunodeficiency virus 1), Q72547 [K103N]; assay: Inhibition of HIV-1 reverse transcriptase K103N mutant at 50 uM
[12] = system: Human immunodeficiency virus 1; assay: Inhibition of HIV-1 DNA-dependent DNA polymerase using DNA duplex as substrate at 50 uM after 15 mins by PAGE relative to control

Chain of Human immunodeficiency virus type 1 integrase (Human immunodeficiency virus 1) (Q7ZJM1 as listed by the source): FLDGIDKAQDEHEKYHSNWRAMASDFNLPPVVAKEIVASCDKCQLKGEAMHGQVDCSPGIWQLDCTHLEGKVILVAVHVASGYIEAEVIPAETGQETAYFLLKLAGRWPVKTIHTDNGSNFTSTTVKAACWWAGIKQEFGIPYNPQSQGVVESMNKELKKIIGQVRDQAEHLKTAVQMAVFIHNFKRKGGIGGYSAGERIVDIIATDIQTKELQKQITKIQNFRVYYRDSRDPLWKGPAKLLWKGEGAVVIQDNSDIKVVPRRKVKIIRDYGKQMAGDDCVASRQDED

Row | Compound | IC50 [1] | IC50 [2] | IC50 [3] | IC50 [4] | IC50 [5] | further results
1 | O=c1[nH]c(-c2ccc(O)cc2)nc2sc3c(c12)CCCCC3 | 6600 nM | 650 nM | 15800 nM | 640 nM | 3200 nM | –
2 | Cc1sc2nc(-c3ccc(O)c(F)c3)[nH]c(=O)c2c1C | – | – | – | – | > 50000 nM | –
3 | O=c1[nH]c(-c2cccc(O)c2O)nc2sc3c(c12)CCCCC3 | 3600 nM | 2900 nM | 1600 nM | 2800 nM | 1800 nM | Ratio CC50/EC50 [6]: 3.6; CC50 (CEM-SS): 9800 nM; EC50 [7]: 2700 nM; ΔTm [8]: 0.5 °C
4 | O=c1[nH]c(-c2ccc(O)c(O)c2)nc2sc3c(c12)CCC3 | 370 nM | 470 nM | 260 nM | 210 nM | 320 nM | inhibition [9]: inactive; inhibition [10]: Active; inhibition [11]: Active; inhibition [12]: > 60%; ΔTm [8]: 0.5 °C
5 | Cc1sc2nc(-c3ccc([N+](=O)[O-])o3)[nH]c(=O)c2c1C | – | – | – | – | 16900 nM | –
6 | Cc1sc2nc(-c3cc(O)c(O)c(O)c3)[nH]c(=O)c2c1C | – | – | – | – | 690 nM | –
7 | CCCCc1c(C)sc2nc(-c3ccc(O)c(O)c3)[nH]c(=O)c12 | 1100 nM | 1200 nM | 490 nM | 910 nM | 420 nM | Ratio CC50/EC50 [6]: 3.2; CC50 (CEM-SS): 25400 nM; EC50 [7]: 7900 nM; inhibition [9]: inactive; inhibition [10]: Active; inhibition [11]: Active; inhibition [12]: > 60%; ΔTm [8]: 0.5 °C
8 | Cc1sc2nc(-c3ccccc3)[nH]c(=O)c2c1C | – | – | – | – | 11300 nM | –
9 | Cc1sc2nc(-c3cccc(O)c3)[nH]c(=O)c2c1C | – | – | – | – | > 50000 nM | –
10 | O=c1[nH]c(-c2ccc(O)c(O)c2)nc2sc3c(c12)CCCC3 | 460 nM | 920 nM | 290 nM | 410 nM | 370 nM | inhibition [9]: inactive; inhibition [10]: Active; inhibition [11]: Active; inhibition [12]: > 60%; ΔTm [8]: 0.5 °C
11 | Cc1sc2nc(-c3cc(O)c(O)cc3O)[nH]c(=O)c2c1C | – | – | – | – | 1600 nM | –
12 | CCCc1c(CC)sc2nc(-c3ccc(O)c(O)c3)[nH]c(=O)c12 | 820 nM | 1400 nM | 500 nM | 760 nM | 590 nM | Ratio CC50/EC50 [6]: 3.7; CC50 (CEM-SS): 33700 nM; EC50 [7]: 9200 nM; inhibition [9]: inactive; inhibition [10]: Active; inhibition [11]: Active; inhibition [12]: > 60%; ΔTm [8]: 0.5 °C
13 | Cc1sc2nc(-c3ccccn3)[nH]c(=O)c2c1C | – | – | – | – | 4200 nM | –
14 | O=c1[nH]c(-c2ccc(C(F)(F)F)cc2)nc2sc3c(c12)CCCCC3 | 7200 nM | 540 nM | 10600 nM | 530 nM | 3100 nM | –
15 | COc1ccc(-c2nc3sc(C)c(C)c3c(=O)[nH]2)cc1 | – | – | – | – | 9100 nM | –
16 | Cc1sc2nc(-c3ccc(C(=O)O)cc3)[nH]c(=O)c2c1C | – | – | – | – | 1600 nM | –
17 | O=C(O)c1ccc(-c2nc3sc4c(c3c(=O)[nH]2)CCCCC4)cc1 | 32000 nM | 950 nM | > 50000 nM | 460 nM | 1900 nM | –
18 | O=c1[nH]c(-c2ccc(O)cc2O)nc2sc3c(c12)CCCCC3 | – | – | – | – | 9300 nM | –
19 | Cc1sc2nc(-c3ccc(C(F)(F)F)cc3)[nH]c(=O)c2c1C | 7500 nM | 230 nM | > 50000 nM | 310 nM | 1300 nM | –

Row | Compound | IC50 [1] | IC50 [2] | IC50 [3] | IC50 [4] | IC50 [5] | further results
20 | Cc1sc2nc(-c3cc(O)cc(O)c3)[nH]c(=O)c2c1C | – | – | – | – | 5200 nM | –
21 | Cc1sc2nc(-c3cccc(C(F)(F)F)c3)[nH]c(=O)c2c1C | – | – | – | – | > 50000 nM | –
22 | O=c1[nH]c(-c2cc(O)ccc2O)nc2sc3c(c12)CCCCC3 | – | – | – | – | 1700 nM | –
23 | Cc1sc2nc(-c3cc4ccccc4[nH]3)[nH]c(=O)c2c1C | 960 nM | 120 nM | > 50000 nM | 160 nM | 480 nM | –
24 | CCCc1c(C)sc2nc(-c3cccc(O)c3O)[nH]c(=O)c12 | 5700 nM | 3500 nM | 2900 nM | 4100 nM | 1700 nM | Ratio CC50/EC50 [6]: 4; CC50 (CEM-SS): 12400 nM; EC50 [7]: 3100 nM; inhibition [9]: inactive; ΔTm [8]: 0.5 °C
25 | O=c1[nH]c(-c2ccccc2)nc2sc3c(c12)CCCCC3 | 27900 nM | 1300 nM | 41400 nM | 960 nM | 4100 nM | –
26 | Cc1sc2nc(-c3cccc([N+](=O)[O-])c3)[nH]c(=O)c2c1C | – | 340 nM | > 50000 nM | 260 nM | 1500 nM | –
27 | COc1cc(-c2nc3sc(C)c(C)c3c(=O)[nH]2)ccc1O | – | – | – | – | > 50000 nM | –
28 | Cc1sc2nc(-c3cc(C(F)(F)F)cc(C(F)(F)F)c3)[nH]c(=O)c2c1C | – | – | – | – | > 50000 nM | –
29 | COc1ccc(-c2nc3sc(C)c(C)c3c(=O)[nH]2)cc1OC | – | – | – | – | 12600 nM | –
30 | CCCc1c(C)sc2nc(-c3ccc(O)c(O)c3)[nH]c(=O)c12 | 570 nM | 800 nM | 370 nM | 560 nM | 490 nM | Ratio CC50/EC50 [6]: 5.9; CC50 (CEM-SS): 11200 nM; EC50 [7]: 1900 nM; ΔTm [8]: 0.5 °C
31 | Cc1sc2nc(-c3cc(O)ccc3O)[nH]c(=O)c2c1C | – | – | – | – | 9300 nM | –
32 | Cc1sc2nc(-c3cccnc3)[nH]c(=O)c2c1C | – | – | – | – | 8300 nM | –
33 | O=c1[nH]c(-c2ccc(O)c(O)c2)nc2sc3c(c12)CCCCCC3 | 290 nM | 280 nM | 230 nM | 110 nM | 260 nM | inhibition [9]: inactive; inhibition [10]: Active; inhibition [11]: Active; inhibition [12]: > 60%; ΔTm [8]: 0.5 °C
34 | Cc1sc2nc(-c3ccc(O)cc3)[nH]c(=O)c2c1C | 3700 nM | 200 nM | > 50000 nM | 140 nM | 790 nM | –
35 | Cc1sc2nc(-c3ccc(F)c(F)c3)[nH]c(=O)c2c1C | – | – | – | – | > 50000 nM | –
36 | Cc1sc2nc(-c3ccc(Cl)c([N+](=O)[O-])c3)[nH]c(=O)c2c1C | – | – | – | – | 12000 nM | –
37 | Cc1sc2nc(-c3ccc([N+](=O)[O-])cc3)[nH]c(=O)c2c1C | – | – | – | – | – | ΔTm [8]: 0.5 °C
38 | O=c1[nH]c(-c2cc(O)cc(O)c2)nc2sc3c(c12)CCCCC3 | – | – | – | – | 2600 nM | –
